Structures are written as SMILES. Bridge positions count the residues as written; N and C are the ends. Square brackets hold non-standard residues; d marks the D form. Peptide text beside a SMILES is read from it.

The nature of series [1]: Inhibition of growth hormone spontaneous secretion in rat anterior pituitary cells assessed as hormone level by radioimmunoassay relative to somatostatin. The series is classed as functional, Pituitary gland cell. Also on record: scale not given: the % may be the effect or the level left.
Series [2] deals with Rattus norvegicus. In words: Inhibition of insulin secretion in jugular vein dosed rat assessed as assessed as hormone level using blood sample from hepatic portal vein by radioimmunoassay relative to somatostatin. It is filed as functional. Details: scale not given: the % may be the effect or the level left. Summed up:
(§1)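 Rats under ether anaesthesia received test samples by jugular vein injection. Blood was drawn from the hepatic portal vein, and hormone levels were measured by specific radioimmunoassay. Six rats per point. Potency was derived from four-point bioassays with somatostatin as reference standard, with log dose-response parallelism checked.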

Series [3] is described as follows: Partition coefficient, K of the compound using system BAW at 4:1:5 ratio. The series is classed as physicochemical.
Series [4] deals with Rattus norvegicus. Kind of series: Inhibition of glucagon secretion in jugular vein dosed rat assessed using blood sample from hepatic portal vein assessed as hormone level by radioimmunoassay relative to somatostatin. It is filed as functional. Also on record: scale not given: the % may be the effect or the level left. The method in brief:
as §1

The nature of series [5]: Retardation factor of the compound using 2.5% pyridine, 5% 1-butanol and 90% water at pH 4.7 buffer relative to lysine and alanine by ninhydrin spray.

With `C[C@@H](O)[C@@H]1NC(=O)[C@H](Cc2ccccc2)NC(=O)[C@H]([C@@H](C)O)NC(=O)[C@H](CCCCN)NC(=O)[C@H](Cc2c[nH]c3ccccc23)NC(=O)[C@H](Cc2ccccc2)NC(=O)[C@H](Cc2ccccc2)NC(=O)[C@H](CC(N)=O)NC(=O)[C@H](CCCCN)NC(=O)[C@@H](NC(=O)CNC(=O)[C@@H](N)Cc2ccc(O)cc2)CSSC[C@@H](C(=O)O)NC(=O)[C@H](CO)NC1=O`, the figures for the Activity (in series [1]; in the series with Rattus norvegicus [2]; in the series with Rattus norvegicus [4]) were 116%, 70% and 78%, respectively. In addition, the K in series [3] is listed as 0.41. For the same molecule, the Rf in series [5] came out at 0.33.

For `C[C@@H](O)[C@@H]1NC(=O)[C@H](Cc2ccccc2)NC(=O)[C@H]([C@@H](C)O)NC(=O)[C@H](CCCCN)NC(=O)[C@@H](Cc2c[nH]c3ccccc23)NC(=O)[C@H](Cc2ccccc2)NC(=O)[C@H](Cc2ccccc2)NC(=O)[C@H](CC(N)=O)NC(=O)[C@H](CCCCN)NC(=O)[C@@H](NC(=O)CNC(=O)[C@@H](N)Cc2ccc(O)cc2)CSSC[C@@H](C(=O)O)NC(=O)[C@H](CO)NC1=O`, the Activity in series [1] is recorded as 400%; in the series on Rattus norvegicus [2] it was 659%. For the same molecule, the K in series [3] came out at 0.34. The molecule also came in with a Rf in series [5] of 0.38.

In the case of `C[C@H](N)C(=O)NCC(=O)N[C@H]1CSSC[C@@H](C(=O)O)NC(=O)[C@H](CO)NC(=O)[C@H]([C@@H](C)O)NC(=O)[C@H](Cc2ccc(O)cc2)NC(=O)[C@H]([C@@H](C)O)NC(=O)[C@H](CCCCN)NC(=O)[C@H](Cc2c[nH]c3ccccc23)NC(=O)[C@H](Cc2ccccc2)NC(=O)[C@H](Cc2ccccc2)NC(=O)[C@H](CC(N)=O)NC(=O)[C@H](CCCCN)NC1=O` (H-AGCKNFFWKTYTSC-OH; disulfide 3-14), the Activity in series [1] stood at 65%; in the series on Rattus norvegicus [2], 252%; with Rattus norvegicus [4] it was 65%. Also, in series [3], the K is on record as 0.24. This molecule showed a Rf in series [5] of 0.45.

For `C[C@H](N)C(=O)NCC(=O)N[C@H]1CSSC[C@@H](C(=O)O)NC(=O)[C@H](CO)NC(=O)[C@H]([C@@H](C)O)NC(=O)[C@H](Cc2ccccc2)NC(=O)[C@H]([C@@H](C)O)NC(=O)[C@H](CCCCN)NC(=O)[C@@H](Cc2ccc(O)cc2)NC(=O)[C@H](Cc2ccccc2)NC(=O)[C@H](Cc2ccccc2)NC(=O)[C@H](CC(N)=O)NC(=O)[C@H](CCCCN)NC1=O` (H-AGCKNFF[dY]KTFTSC-OH; disulfide 3-14), the Activity in series [1] was 10%; in the series with Rattus norvegicus [2], 28%; with Rattus norvegicus [4], less than 10%. For the same molecule, in series [3], the K was found to be 0.24. For the same molecule, the Rf in series [5] came to 0.41.

On to `C[C@H](N)C(=O)NCC(=O)N[C@H]1CSSC[C@@H](C(=O)O)NC(=O)[C@H](CO)NC(=O)[C@H]([C@@H](C)O)NC(=O)[C@H](Cc2ccccc2)NC(=O)[C@H]([C@@H](C)O)NC(=O)[C@H](CCCCN)NC(=O)[C@H](Cc2c[nH]c3ccccc23)NC(=O)[C@H](Cc2ccc(O)cc2)NC(=O)[C@H](Cc2ccccc2)NC(=O)[C@H](CC(N)=O)NC(=O)[C@H](CCCCN)NC1=O` (H-AGCKNFYWKTFTSC-OH; disulfide 3-14), for which the Activity in series [1] came to 108%; in the series on Rattus norvegicus [2], 75%; in the series with Rattus norvegicus [4] it was 109%. Moreover, the K in series [3] is 0.23. This molecule also showed a Rf in series [5] of 0.44.

`C[C@H](N)C(=O)NCC(=O)N[C@H]1CSSC[C@@H](C(=O)O)NC(=O)[C@H](CO)NC(=O)[C@H]([C@@H](C)O)NC(=O)[C@H](Cc2ccccc2)NC(=O)[C@H]([C@@H](C)O)NC(=O)[C@H](CCCCN)NC(=O)[C@H](Cc2c[nH]c3ccccc23)NC(=O)[C@H](Cc2ccccc2)NC(=O)[C@H](Cc2ccc(O)cc2)NC(=O)[C@H](CC(N)=O)NC(=O)[C@H](CCCCN)NC1=O` (H-AGCKNYFWKTFTSC-OH; disulfide 3-14): the Activity in series [1] is listed as 29%; in the series with Rattus norvegicus [2], 12%; with Rattus norvegicus [4], 14%. Further, the K in series [3] was 0.23. The molecule also gave a Rf in series [5] of 0.38.

In turn, `C[C@H](N)C(=O)NCC(=O)N[C@H]1CSSC[C@@H](C(=O)O)NC(=O)[C@H](CO)NC(=O)[C@H]([C@@H](C)O)NC(=O)[C@H](Cc2ccccc2)NC(=O)[C@H]([C@@H](C)O)NC(=O)[C@H](CCCCN)NC(=O)[C@H](Cc2c[nH]c3ccccc23)NC(=O)[C@H](Cc2ccccc2)NC(=O)[C@H](Cc2ccccc2)NC(=O)[C@H](CC(N)=O)NC(=O)[C@H](CCCCN)NC1=O` [SOMATOSTATIN] gave a Rf in series [5] of 0.43.

The values above are taken from ChEMBL document CHEMBL3272171, “Tyrosylated analogues of somatostatin” (J Med Chem, 1976).
